Columns and labels:
[1] = target: Metabotropic glutamate receptor 2 (Homo sapiens, UniProt Q14416); assay: Activity at human recombinant mGluR2 expressed in BHK cells assessed as stimulation of [35S]GTP-gamma-S binding; assay type: functional, cell-based
[2] = target: Metabotropic glutamate receptor 8 (Rattus norvegicus, UniProt P70579); assay: Displacement of [3H]LY341495 from rat recombinant mGluR8 expressed in BHK cells by SPA assay; assay type: cell-based
Summary of the method: (§1)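 Scintillation proximity binding assay on membranes of BHK cells expressing rmGluR4 or rmGluR8. Radioligand was [3H]-L-AP4 for rmGluR4 and [3H]-LY341495 for rmGluR8. Values are means ± SEM of at least three independent experiments performed in triplicate.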

[3] = target: T1, Metabotropic glutamate receptor 4 (Rattus norvegicus, UniProt P31423); assay: Displacement of [3H]L-AP4 from rat recombinant mGluR4 expressed in BHK cells by SPA assay; assay type: cell-based; summary of the method: as §1
T1 sequence (P31423 whole entry): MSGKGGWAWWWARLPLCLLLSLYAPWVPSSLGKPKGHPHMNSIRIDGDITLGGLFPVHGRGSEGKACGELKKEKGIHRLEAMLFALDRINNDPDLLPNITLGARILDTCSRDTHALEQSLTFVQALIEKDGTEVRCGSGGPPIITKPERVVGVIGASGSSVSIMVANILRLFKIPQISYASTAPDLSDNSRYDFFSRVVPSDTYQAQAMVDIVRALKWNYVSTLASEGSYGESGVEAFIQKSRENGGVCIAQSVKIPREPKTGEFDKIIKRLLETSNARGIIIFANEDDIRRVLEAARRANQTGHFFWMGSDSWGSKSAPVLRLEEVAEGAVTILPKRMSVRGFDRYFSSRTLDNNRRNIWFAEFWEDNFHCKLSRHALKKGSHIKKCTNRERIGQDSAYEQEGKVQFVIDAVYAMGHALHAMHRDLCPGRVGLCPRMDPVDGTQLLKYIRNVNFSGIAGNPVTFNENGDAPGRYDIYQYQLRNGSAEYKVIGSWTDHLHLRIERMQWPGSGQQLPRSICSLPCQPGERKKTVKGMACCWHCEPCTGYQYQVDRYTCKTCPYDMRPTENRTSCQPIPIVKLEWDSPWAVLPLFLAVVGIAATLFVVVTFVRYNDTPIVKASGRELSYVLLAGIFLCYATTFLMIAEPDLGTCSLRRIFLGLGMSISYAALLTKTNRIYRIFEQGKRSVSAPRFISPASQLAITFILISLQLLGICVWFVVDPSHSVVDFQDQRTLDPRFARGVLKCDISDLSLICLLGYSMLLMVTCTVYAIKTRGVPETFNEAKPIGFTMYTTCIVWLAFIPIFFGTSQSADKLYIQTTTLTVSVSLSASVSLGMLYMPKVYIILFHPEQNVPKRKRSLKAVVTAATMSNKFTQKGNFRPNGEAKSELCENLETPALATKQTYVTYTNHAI

[4] = target: Metabotropic glutamate receptor 1 (Rattus norvegicus, UniProt P23385); assay: Activity at rat recombinant mGluR1 expressed in CHO cells assessed as intracellular calcium concentration; assay type: functional, cell-based
[5] = target: Metabotropic glutamate receptor 5 (Rattus norvegicus, UniProt P31424); assay: Activity at rat recombinant mGluR5 expressed in CHO cells assessed as intracellular calcium concentration; assay type: functional, cell-based
Metabotropic glutamate receptor 5, sequence (P31424 whole entry): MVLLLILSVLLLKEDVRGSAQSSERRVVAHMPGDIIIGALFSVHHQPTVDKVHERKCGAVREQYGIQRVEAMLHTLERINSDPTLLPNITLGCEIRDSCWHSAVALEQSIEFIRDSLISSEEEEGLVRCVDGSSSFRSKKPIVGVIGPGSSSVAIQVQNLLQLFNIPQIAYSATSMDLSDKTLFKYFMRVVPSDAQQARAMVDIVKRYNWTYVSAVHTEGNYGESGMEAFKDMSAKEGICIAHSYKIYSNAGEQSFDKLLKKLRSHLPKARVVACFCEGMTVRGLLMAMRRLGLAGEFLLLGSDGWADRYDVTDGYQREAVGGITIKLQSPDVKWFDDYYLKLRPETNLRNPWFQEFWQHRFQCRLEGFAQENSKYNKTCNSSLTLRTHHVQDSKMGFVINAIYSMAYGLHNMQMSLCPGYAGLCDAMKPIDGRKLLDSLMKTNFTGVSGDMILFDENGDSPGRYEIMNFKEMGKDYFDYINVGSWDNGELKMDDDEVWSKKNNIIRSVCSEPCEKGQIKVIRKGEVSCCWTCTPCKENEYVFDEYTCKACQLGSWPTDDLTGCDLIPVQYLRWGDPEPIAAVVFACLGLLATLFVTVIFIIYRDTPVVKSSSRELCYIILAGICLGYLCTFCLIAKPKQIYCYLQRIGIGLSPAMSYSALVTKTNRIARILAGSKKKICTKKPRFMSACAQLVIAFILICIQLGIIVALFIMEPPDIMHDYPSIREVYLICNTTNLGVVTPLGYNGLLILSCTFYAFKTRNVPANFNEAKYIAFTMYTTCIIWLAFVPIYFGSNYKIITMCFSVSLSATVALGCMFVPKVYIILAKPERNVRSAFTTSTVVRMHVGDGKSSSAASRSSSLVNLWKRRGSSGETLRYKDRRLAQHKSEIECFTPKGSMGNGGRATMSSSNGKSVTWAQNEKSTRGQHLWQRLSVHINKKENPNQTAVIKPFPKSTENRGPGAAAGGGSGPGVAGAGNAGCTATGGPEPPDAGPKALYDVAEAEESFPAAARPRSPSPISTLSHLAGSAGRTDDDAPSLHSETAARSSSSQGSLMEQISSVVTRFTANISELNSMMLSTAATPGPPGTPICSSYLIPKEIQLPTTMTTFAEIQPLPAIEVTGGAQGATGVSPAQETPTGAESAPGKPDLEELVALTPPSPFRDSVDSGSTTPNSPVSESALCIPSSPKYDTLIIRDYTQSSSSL

[6] = target: T1, Metabotropic glutamate receptor 4; assay: Agonist activity at rat recombinant mGluR4 expressed in BHK cells; assay type: functional, cell-based
Summary of the method: (§2)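 Group III functional read-out: cAMP formation measured in BHK cells expressing hmGluR7 or rmGluR4. EC50 reported in µM as means ± SEM of at least three independent experiments, each performed in triplicate.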

[7] = target: Metabotropic glutamate receptor 6 (Rattus norvegicus, UniProt P35349); assay: Activity at rat recombinant mGluR6 expressed in CHO cells assessed as cAMP production; assay type: functional, cell-based
Metabotropic glutamate receptor 6, sequence (P35349 whole entry): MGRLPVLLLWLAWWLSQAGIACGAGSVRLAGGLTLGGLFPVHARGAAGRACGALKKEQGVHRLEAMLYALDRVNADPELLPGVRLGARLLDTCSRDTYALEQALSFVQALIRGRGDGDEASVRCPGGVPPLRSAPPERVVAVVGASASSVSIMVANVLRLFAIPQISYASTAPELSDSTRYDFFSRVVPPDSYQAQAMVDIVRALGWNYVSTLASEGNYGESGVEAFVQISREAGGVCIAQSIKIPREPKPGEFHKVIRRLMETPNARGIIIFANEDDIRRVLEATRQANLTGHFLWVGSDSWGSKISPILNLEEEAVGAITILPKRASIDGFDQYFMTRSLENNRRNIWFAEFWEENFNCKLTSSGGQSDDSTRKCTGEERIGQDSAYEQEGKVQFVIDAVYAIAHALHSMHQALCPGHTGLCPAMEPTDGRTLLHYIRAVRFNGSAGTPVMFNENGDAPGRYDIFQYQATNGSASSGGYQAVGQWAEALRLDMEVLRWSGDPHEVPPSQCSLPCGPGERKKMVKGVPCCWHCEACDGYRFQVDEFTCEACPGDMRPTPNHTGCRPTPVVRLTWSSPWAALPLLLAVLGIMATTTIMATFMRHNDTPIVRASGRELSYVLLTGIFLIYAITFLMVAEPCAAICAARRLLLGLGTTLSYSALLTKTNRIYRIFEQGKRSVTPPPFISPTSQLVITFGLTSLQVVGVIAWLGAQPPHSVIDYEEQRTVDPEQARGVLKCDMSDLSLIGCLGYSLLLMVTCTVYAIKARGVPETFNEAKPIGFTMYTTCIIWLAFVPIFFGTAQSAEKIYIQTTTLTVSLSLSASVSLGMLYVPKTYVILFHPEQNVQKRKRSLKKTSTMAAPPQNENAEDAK
Summary of the method: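 rmGluR6 expressed in CHO cells. Potency was measured from cAMP formation, reported as EC50. Means ± SEM of at least three independent experiments, each in triplicate.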

[8] = target: Metabotropic glutamate receptor 7 (Homo sapiens, UniProt Q14831); assay: Activity at human recombinant mGluR7 expressed in BHK cells assessed as cAMP production; assay type: functional, cell-based; summary of the method: as §2
Metabotropic glutamate receptor 7, sequence (Q14831 whole entry): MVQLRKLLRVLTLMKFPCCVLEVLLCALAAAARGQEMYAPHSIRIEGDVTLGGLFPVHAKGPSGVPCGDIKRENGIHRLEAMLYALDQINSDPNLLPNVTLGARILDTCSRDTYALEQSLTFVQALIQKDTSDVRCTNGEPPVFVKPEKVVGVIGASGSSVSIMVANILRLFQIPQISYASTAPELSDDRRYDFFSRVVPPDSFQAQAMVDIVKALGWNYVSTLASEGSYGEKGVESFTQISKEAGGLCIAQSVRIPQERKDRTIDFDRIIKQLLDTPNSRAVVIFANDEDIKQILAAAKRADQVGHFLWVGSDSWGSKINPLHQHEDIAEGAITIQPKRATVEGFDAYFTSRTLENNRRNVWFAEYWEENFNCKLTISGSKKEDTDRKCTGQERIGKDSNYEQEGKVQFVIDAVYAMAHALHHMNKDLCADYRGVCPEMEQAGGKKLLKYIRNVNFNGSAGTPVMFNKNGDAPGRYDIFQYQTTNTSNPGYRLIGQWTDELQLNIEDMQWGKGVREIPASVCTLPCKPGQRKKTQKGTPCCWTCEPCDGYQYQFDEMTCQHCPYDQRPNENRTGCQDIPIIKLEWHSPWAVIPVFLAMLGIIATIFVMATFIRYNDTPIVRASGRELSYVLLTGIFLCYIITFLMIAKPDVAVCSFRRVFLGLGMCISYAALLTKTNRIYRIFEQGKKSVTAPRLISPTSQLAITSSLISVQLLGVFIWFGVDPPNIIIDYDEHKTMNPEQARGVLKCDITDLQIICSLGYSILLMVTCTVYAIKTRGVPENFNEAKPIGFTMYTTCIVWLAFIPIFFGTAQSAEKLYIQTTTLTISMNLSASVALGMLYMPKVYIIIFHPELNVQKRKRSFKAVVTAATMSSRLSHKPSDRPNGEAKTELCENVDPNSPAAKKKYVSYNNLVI

Metabotropic glutamate receptor 2, sequence (Q14416 whole entry): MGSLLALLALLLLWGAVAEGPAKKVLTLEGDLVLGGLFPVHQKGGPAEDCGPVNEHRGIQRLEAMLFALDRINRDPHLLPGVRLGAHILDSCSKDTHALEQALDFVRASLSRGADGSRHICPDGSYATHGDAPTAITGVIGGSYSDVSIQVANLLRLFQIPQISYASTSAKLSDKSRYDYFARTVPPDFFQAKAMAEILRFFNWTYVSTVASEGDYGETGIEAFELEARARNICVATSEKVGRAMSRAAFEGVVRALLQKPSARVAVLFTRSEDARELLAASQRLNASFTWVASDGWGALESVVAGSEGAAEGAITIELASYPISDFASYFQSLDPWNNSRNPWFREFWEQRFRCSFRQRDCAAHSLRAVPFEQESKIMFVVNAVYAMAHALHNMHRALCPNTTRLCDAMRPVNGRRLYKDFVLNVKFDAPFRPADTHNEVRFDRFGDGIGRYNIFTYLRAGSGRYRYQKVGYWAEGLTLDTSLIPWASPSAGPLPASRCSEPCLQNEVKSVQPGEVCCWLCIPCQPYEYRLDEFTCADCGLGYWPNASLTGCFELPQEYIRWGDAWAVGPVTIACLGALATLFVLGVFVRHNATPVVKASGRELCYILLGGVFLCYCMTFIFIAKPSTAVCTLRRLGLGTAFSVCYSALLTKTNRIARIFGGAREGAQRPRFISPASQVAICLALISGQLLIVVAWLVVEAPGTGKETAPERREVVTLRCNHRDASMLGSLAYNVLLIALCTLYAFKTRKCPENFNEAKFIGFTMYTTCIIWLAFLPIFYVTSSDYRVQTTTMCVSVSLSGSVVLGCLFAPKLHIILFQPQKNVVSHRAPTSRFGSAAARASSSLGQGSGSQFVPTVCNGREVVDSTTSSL

SMILES | EC50 [1] | Ki [2] | Ki [3] | EC50 [4] | EC50 [5] | EC50 [6] | EC50 [7] | EC50 [8]
NC(C(=O)O)[C@H]1[C@@H](c2ccccc2)[C@@H]1P(=O)(O)O (some centres not stated) | 320 µM | 190 µM | 630 µM | > 1000 µM | > 1000 µM |  |  | 
NC(C(=O)O)[C@@H]1[C@H](c2ccccc2)[C@H]1P(=O)(O)O (some centres not stated) | > 1000 µM |  | > 1000 µM | > 1000 µM | > 1000 µM | > 1000 µM |  | 
NC(C(=O)O)[C@@H]1[C@@H](c2ccccc2)[C@H]1P(=O)(O)O (some centres not stated) | > 1000 µM |  | > 1000 µM | > 1000 µM | > 1000 µM |  | > 1000 µM | > 1000 µM
NC(C(=O)O)[C@H]1[C@H](c2ccccc2)[C@@H]1P(=O)(O)O (some centres not stated) | > 1000 µM | 130 µM | 24 µM | > 1000 µM | > 1000 µM | 59 µM | 51 µM | > 1000 µM
NC(C(=O)O)[C@H]1C[C@@H]1P(=O)(O)O (some centres not stated) | > 1000 µM | 63 µM | 7.4 µM | > 1000 µM | > 1000 µM | 9.4 µM | 13 µM | 700 µM

Source: ChEMBL document CHEMBL1147898, “Synthesis and preliminary pharmacological evaluation of the four stereoisomers of (2S)-2-(2'-phosphono-3'-phenylcyclopropyl)glycine, the first class of 3'-substituted trans C1'-2'-2-(2'-phosphonocyclopropyl)glycines” (Bioorg Med Chem, 2007)
